Data on 7 compounds can be found in PMC6370590 (European journal of pharmaceutical sciences : official …, 2018).

In data set [1] the target is T1, 14M_zTDP2^cat (humanized zebrafish TDP2 catalytic domain) (Danio rerio, UniProt Q5XJA0, A139S/C239T/C322L/D120S/K240R/K309Q/K314L/L136N/P317T/R321K/S320C/T315G/V316I/V319A/Y318A).
T1 sequence (Q5XJA0 120-369 D120S/L136N/A139S/C239T/K240R/K309Q/K314L/T315G/V316I/P317T/Y318A/V319A/S320C/R321K/C322L): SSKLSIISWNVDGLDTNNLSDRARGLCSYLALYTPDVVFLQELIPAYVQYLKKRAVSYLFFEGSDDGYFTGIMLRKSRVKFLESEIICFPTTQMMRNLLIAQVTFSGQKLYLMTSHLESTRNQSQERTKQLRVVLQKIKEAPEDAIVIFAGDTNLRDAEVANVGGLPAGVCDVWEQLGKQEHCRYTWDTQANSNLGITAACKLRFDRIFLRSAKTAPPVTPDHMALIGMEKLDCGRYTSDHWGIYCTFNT
Briefly: 14M_zTDP2^cat fluorescence-based biochemical assay. The note with it: for TDP2 inhibition, SAR statement: compared with hit 11a; for LE (ligand efficiency): LE = 1.4 x pIC50 / HAC; for LELP (ligand efficiency dependent lipophilicity): LELP = LE / cLogP as printed; for LLE (lipophilic ligand efficiency): LLE = pIC50 - cLogP. An outline of the steps:
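Humanized zebrafish TDP2 catalytic domain (residues 120–369), 6.25 pM final, pre-incubated 10 min with test compound in pH 7.4 Tris buffer (10 mM MgCl₂, 80 mM KCl, 0.05% Tween-20, 1 mM DTT). Reaction started with 1 μM (final) FAM-phosphotyrosyl-GATCT-BHQ-1 substrate at 25 °C. Fluorescence ([…]) read kinetically over 60 min. % inhibition normalised to DMSO and no-enzyme controls. IC₅₀ fitted from 10–12 concentrations.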

For the next data set, the target named is T2, SUMO hTDP2^cat (Homo sapiens, UniProt O95551).
T2 sequence (O95551 110-362): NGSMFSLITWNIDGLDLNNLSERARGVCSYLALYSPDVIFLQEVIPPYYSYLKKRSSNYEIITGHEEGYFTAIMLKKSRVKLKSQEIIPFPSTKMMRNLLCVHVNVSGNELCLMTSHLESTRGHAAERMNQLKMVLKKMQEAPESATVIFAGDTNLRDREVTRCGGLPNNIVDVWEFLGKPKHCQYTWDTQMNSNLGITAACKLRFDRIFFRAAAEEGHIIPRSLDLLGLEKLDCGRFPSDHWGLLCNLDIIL
Briefly: SUMO hTDP2^cat fluorescence-based biochemical assay.

Turning to `CCOc1ccc2nc(NC(=N)N)nc(C)c2c1` [Compound 11b, 1-(6-Ethoxy-4-methylquinazolin-2-yl) guanidine], the “TDP2 inhibition, SAR statement” value in data set [1] was “did not interfere significantly with the activity”.

As to `Cc1ccc(-c2nn3c(-c4ccco4)nnc3s2)cc1C` [Compound 19a, 6-(3,4-Dimethylphenyl)-3-(furan-2-yl)-[1,2,4]triazolo[3,4-b][1,3,4] thiadiazole], in data set [1], the “LE (ligand efficiency)” value was 0.30, the “LELP (ligand efficiency dependent lipophilicity)” value is 14 and the “LLE (lipophilic ligand efficiency)” value was found to be 0.29.

As for `COc1ccc2nc(Nc3nc(C)c(C)c(=O)[nH]3)nc(C)c2c1` [Compound 12a, 2-((6-Methoxy-4-methylquinazolin-2-yl)amino)-5,6-dimethylpyrimidin-4(3H)-one], the “fold increase in potency over the original HTS hit 11a” value on SUMO hTDP2^cat (ratio of IC50 values) worked out at 6.4 fold.

On to `Cc1nc(NC(=N)N)nc2ccc(Cl)cc12.Cl` [Compound 11c, 1-(6-Chloro-4-methylquinazolin-2-yl) guanidine hydrochloride], for which the inhibitory activity entry in data set [1] (up to 200 µM, vs. 11a) is “abrogated completely the inhibitory activity”.

As a reminder, the IC50 is the concentration at which inhibition is half-maximal. Higher therefore signals a need for much substance. Consider `COc1ccc2nc(NC(=N)N)nc(C)c2c1` [Compound 11a, 1-(6-Methoxy-4-methylquinazolin-2-yl) guanidine], for which, in data set [1], the “LE (ligand efficiency)” value amounted to 0.32, the “LELP (ligand efficiency dependent lipophilicity)” value is reported as 4.9 and the “LLE (lipophilic ligand efficiency)” value came out at 2.3. The same compound returned an IC50 at SUMO hTDP2^cat of 113 ± 10 µM.

In the case of `COc1ccccc1-c1nn2c(-c3ccco3)nnc2s1` [Compound 19b, 3-(Furan-2-yl)-6-(2-methoxyphenyl)-[1,2,4]triazolo[3,4-b][1,3,4]thiadiazole], in data set [1] (concentrations up to 100 µM), the TDP2 inhibition result is recorded as “did not exhibit significant TDP2 inhibition”.

As to `COc1ccc2nc(NC(=N)N)[nH]c(=O)c2c1` [Compound 15, 1-(6-Methoxy-4-oxo-3,4-dihydroquinazolin-2-yl)guanidine], the “TDP2 inhibition, SAR statement” value in data set [1] was “no inhibition was observed”.
